From ChEMBL document CHEMBL4265871, “Novel alkylated azoles as potent antifungals” (Eur J Med Chem, 2017)
Values after ≈ are worked out from the molar mass of the structure shown.

Columns and labels:
[1] = Selectivity index, ratio of EC50 for toxicity in human A549 cells to MIC50 for antifungal activity against Candida glabrata ATCC 2001; assay type: cell-based; settings: read-out: Selectivity Index
Outline: (§1)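 Selectivity index is the EC50 against the mammalian line (A549 or BEAS-2B) divided by the MIC against the given fungal strain.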

[2] = Selectivity index, ratio of EC50 for toxicity in human A549 cells to MIC50 for antifungal activity against ITC and FLC-resistant Candida albicans ATCC MYA-1003; assay type: cell-based; settings: read-out: Selectivity Index; outline: as §1
[3] = Selectivity index, ratio of EC50 for toxicity in human BEAS2B cells to MIC50 for antifungal activity against Candida krusei ATCC 6258; settings: BEAS-2B cells
Candida albicans [4] = test: Antifungal activity against ITC and FLC-resistant Candida albicans ATCC MYA-1003 incubated for 48 hrs by modified CLSI M27-A3 protocol based method; assay type: functional; settings: ATCC MYA-1003, 48 h
Outline: (§2)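 Because these Candida strains show trailing growth, MIC-2 was read, meaning 50% growth inhibition. Caspofungin and voriconazole were tested here; other controls came from earlier work.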

Candida albicans [5] = test: Antifungal activity against Candida albicans ATCC 10231 incubated for 48 hrs by modified CLSI M27-A3 protocol based method; assay type: functional; settings: ATCC 10231, 48 h, read-out: MIC100
Outline: (§3)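 For C. albicans ATCC 10231, C. krusei ATCC 6258 and C. parapsilosis ATCC 22019, MIC-0 was read, meaning complete growth inhibition. For azole controls, MIC-2 (50% growth inhibition) was reported instead. Caspofungin and voriconazole were tested here; other controls came from earlier work.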

[6] = Selectivity index, ratio of EC50 for toxicity in human BEAS2B cells to MIC50 for antifungal activity against ITC and FLC-resistant Candida albicans ATCC MYA-1003; assay type: cell-based; settings: BEAS-2B cells, read-out: Selectivity Index; outline: as §1
[7] = Hemolytic activity in mouse erythrocytes assessed as hemolysis level at 3.9 ug/ml incubated for 1 hr at 37 degC; assay type: ADME, cell-based, Erythrocyte; settings: read-out: Activity
Outline: (§4)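 Mouse erythrocytes incubated 1 h at 37 °C with test agents over 1.95 to 125 µg/mL. Percent lysis is read for each concentration.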

Nakaseomyces glabratus = test: Antifungal activity against Candida glabrata ATCC 2001 incubated for 48 hrs by modified CLSI M27-A3 protocol based method; assay type: functional; settings: ATCC 2001, 48 h
Aspergillus flavus = test: Antifungal activity against Aspergillus flavus ATCC MYA-3631 incubated for 48 hrs by CLSI M38-A2 protocol based method; assay type: functional; settings: ATCC MYA-3631, 48 h, read-out: MIC100
[8] = Selectivity index, ratio of EC50 for toxicity in human BEAS2B cells to MIC50 for antifungal activity against ITC and FLC-susceptible Candida albicans ATCC MYA-2876; assay type: cell-based; settings: BEAS-2B cells, read-out: Selectivity Index
Outline: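 Ratio of the compound's EC50 against BEAS-2B cells to its MIC against the named C. albicans strain. […] For C. albicans strains other than ATCC 10231, trailing growth meant MIC-2 was taken, meaning 50% growth inhibition.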

Aspergillus nidulans = test: Antifungal activity against Aspergillus nidulans ATCC 38163 incubated for 48 hrs by CLSI M38-A2 protocol based method; assay type: functional; settings: ATCC 38163, 48 h, read-out: MIC100
[9] = Selectivity index, ratio of EC50 for toxicity in human BEAS2B cells to MIC50 for antifungal activity against Candida glabrata ATCC 2001; assay type: cell-based; settings: BEAS-2B cells, read-out: Selectivity Index; outline: as §1
Aspergillus terreus = test: Antifungal activity against Aspergillus terreus ATCC MYA-3633 incubated for 48 hrs by CLSI M38-A2 protocol based method; assay type: functional; settings: ATCC MYA-3633, 48 h, read-out: MIC100
Candida albicans [10] = test: Antifungal activity against ITC and FLC-resistant Candida albicans ATCC 1237 incubated for 48 hrs by modified CLSI M27-A3 protocol based method; assay type: functional; settings: ATCC 1237, 48 h; outline: as §2
[11] = Selectivity index, ratio of […] for toxicity in human BEAS2B cells to MIC50 for antifungal activity against Aspergillus nidulans ATCC 38163; assay type: cell-based; settings: BEAS-2B cells, read-out: Selectivity Index
Candida albicans [12] = test: Antifungal activity against ITC and FLC-susceptible Candida albicans ATCC MYA-2310 incubated for 48 hrs by modified CLSI M27-A3 protocol based method; assay type: functional; settings: ATCC MYA-2310, 48 h
[13] = Selectivity index, ratio of EC50 for toxicity in human A549 cells to MIC50 for antifungal activity against ITC and FLC-susceptible Candida albicans ATCC MYA-2876; assay type: cell-based; settings: read-out: Selectivity Index; outline: as §1
[14] = Hemolytic activity in mouse erythrocytes assessed as hemolysis level at 15.6 ug/ml incubated for 1 hr at 37 degC; assay type: ADME, cell-based, Erythrocyte; settings: read-out: Activity; outline: as §4
[15] = Hemolytic activity in mouse erythrocytes assessed as hemolysis level at 31.3 ug/ml incubated for 1 hr at 37 degC; assay type: ADME, cell-based, Erythrocyte; settings: read-out: Activity; outline: as §4
[16] = Selectivity index, ratio of EC50 for toxicity in human A549 cells to MIC for antifungal activity against Candida parapsilosis ATCC 22019
[17] = Hemolytic activity in mouse erythrocytes assessed as hemolysis level at 7.8 ug/ml incubated for 1 hr at 37 degC; assay type: ADME, cell-based, Erythrocyte; settings: read-out: Activity; outline: as §4
Candida albicans [18] = test: Antifungal activity against ITC and FLC-susceptible Candida albicans ATCC MYA-2876 incubated for 48 hrs by modified CLSI M27-A3 protocol based method; assay type: functional; settings: ATCC MYA-2876, 48 h; outline: as §2
[19] = Selectivity index, ratio of EC50 for toxicity in human BEAS2B cells to MIC50 for antifungal activity against ITC and FLC-resistant Candida albicans ATCC 1237; assay type: cell-based; settings: BEAS-2B cells, read-out: Selectivity Index; outline: as §1
[20] = Selectivity index, ratio of […] for toxicity in human A549 cells to MIC50 for antifungal activity against Aspergillus terreus ATCC MYA-3633; assay type: cell-based; settings: read-out: Selectivity Index
Candida parapsilosis = test: Antifungal activity against Candida parapsilosis ATCC 22019 incubated for 48 hrs by modified CLSI M27-A3 protocol based method; assay type: functional; settings: Lodderomyces parapsilosis, ATCC 22019, 48 h; read-out: MIC100; outline: as §3
[21] = Hemolytic activity in mouse erythrocytes assessed as hemolysis level at 125 ug/ml incubated for 1 hr at 37 degC; assay type: ADME, cell-based, Erythrocyte; settings: read-out: Activity; outline: as §4
Candida albicans [22] = test: Antifungal activity against Candida albicans ATCC 64124 incubated for 48 hrs by modified CLSI M27-A3 protocol based method; assay type: functional; settings: ATCC 64124, 48 h
Pichia kudriavzevii = test: Antifungal activity against Candida krusei ATCC 6258 incubated for 48 hrs by modified CLSI M27-A3 protocol based method; assay type: functional; settings: ATCC 6258, 48 h, read-out: MIC100; outline: as §3
[23] = Selectivity index, ratio of EC50 for toxicity in human A549 cells to MIC50 for antifungal activity against ITC and FLC-susceptible Candida albicans ATCC MYA-2310; assay type: cell-based; settings: read-out: Selectivity Index; outline: as §1
[24] = Selectivity index, ratio of EC50 for toxicity in human BEAS2B cells to MIC100 for antifungal activity against Candida albicans ATCC 10231; assay type: cell-based; settings: BEAS-2B cells, read-out: Selectivity Index; outline: as §1
[25] = Selectivity index, ratio of EC50 for toxicity in human A549 cells to MIC50 for antifungal activity against ITC and FLC-resistant Candida albicans ATCC 1237; assay type: cell-based; settings: read-out: Selectivity Index; outline: as §1
[26] = Selectivity index, ratio of […] for toxicity in human A549 cells to MIC50 for antifungal activity against Aspergillus nidulans ATCC 38163; assay type: cell-based; settings: read-out: Selectivity Index

Structure (SMILES) | selectivity ratio [1] | selectivity ratio [2] | selectivity ratio [3] | MIC50 (Candida albicans [4]) | MIC (Candida albicans [5]) | selectivity ratio [6] | hemolysis at 1 h, 3.9 ug/ml [7] | MIC50 (Nakaseomyces glabratus) | MIC (Aspergillus flavus) | selectivity ratio [8] | MIC (Aspergillus nidulans) | selectivity ratio [9] | MIC (Aspergillus terreus) | MIC50 (Candida albicans [10]) | selectivity ratio [11] | MIC50 (Candida albicans [12]) | selectivity ratio [13] | hemolysis at 1 h, 15.6 ug/ml [14] | hemolysis at 1 h, 31.3 ug/ml [15] | selectivity ratio [16] | other results
CCCCCCC(O)(Cn1cncn1)c1ccc(Cl)cc1 (stereo not drawn) | 1 | 19 | 16 | 6.3 µM (≈ 1.94 µg/mL) | 6.3 µM (≈ 1.94 µg/mL) | 16 | 0% | > 102 µM | > 102 µM | 4 | 12.7 µM (≈ 3.91 µg/mL) | 1 | 50.7 µM (≈ 15.6 µg/mL) | 12.7 µM (≈ 3.91 µg/mL) | 8 | 102 µM (≈ 31.3 µg/mL) | 5 | 0% | 9.5% | 1 | hemolysis at 1 h, 7.8 ug/ml [17]: 0%; MIC50 (Candida albicans [18]): 25.3 µM (≈ 7.79 µg/mL); selectivity ratio [19]: 8; selectivity ratio [20]: 2; MIC (Candida parapsilosis): > 102 µM; hemolysis at 1 h, 125 ug/ml [21]: 102%; MIC50 (Candida albicans [22]): 102 µM (≈ 31.3 µg/mL); MIC (Pichia kudriavzevii): 6.3 µM (≈ 1.94 µg/mL); selectivity ratio [23]: 1; selectivity ratio [24]: 16; selectivity ratio [25]: 10; selectivity ratio [26]: 10
CCCCCCC(O)(Cn1cncn1)c1ccc(F)cc1 (stereo not drawn) | 4 | 4 | 32 | 26.8 µM (≈ 7.81 µg/mL) | 53.5 µM (≈ 15.6 µg/mL) | 4 | 0% | 26.8 µM (≈ 7.81 µg/mL) | > 107 µM | 4 | 6.7 µM (≈ 1.95 µg/mL) | 4 | 53.5 µM (≈ 15.6 µg/mL) | 107 µM (≈ 31.3 µg/mL) | 16 | 26.8 µM (≈ 7.81 µg/mL) | 4 | 0% | 0% | 65 | hemolysis at 1 h, 7.8 ug/ml [17]: 5.2%; MIC50 (Candida albicans [18]): 26.8 µM (≈ 7.81 µg/mL); selectivity ratio [19]: 1; selectivity ratio [20]: 2; MIC (Candida parapsilosis): 1.6 µM (≈ 0.466 µg/mL); hemolysis at 1 h, 125 ug/ml [21]: 24.1%; MIC50 (Candida albicans [22]): > 107 µM; MIC (Pichia kudriavzevii): 3.3 µM (≈ 0.962 µg/mL); selectivity ratio [23]: 4; selectivity ratio [24]: 2; selectivity ratio [25]: 1; selectivity ratio [26]: 16
CCCCCCC(O)(Cn1cncn1)c1ccccc1F (stereo not drawn) | 32 | 8 | 522 | 13.4 µM (≈ 3.9 µg/mL) | 6.7 µM (≈ 1.95 µg/mL) | 8 | 0% | 3.3 µM (≈ 0.962 µg/mL) | 53.5 to 107 µM (≈ 15.6 to 31.3 µg/mL) | 32 | 1.6 µM (≈ 0.466 µg/mL) | 32 | 13.4 µM (≈ 3.9 µg/mL) | 3.3 µM (≈ 0.962 µg/mL) | 65 | 3.3 µM (≈ 0.962 µg/mL) | 32 | 0% | 8.7% | 261 | hemolysis at 1 h, 7.8 ug/ml [17]: 0%; MIC50 (Candida albicans [18]): 3.3 µM (≈ 0.962 µg/mL); selectivity ratio [19]: 32; selectivity ratio [20]: 8; MIC (Candida parapsilosis): 0.41 µM (≈ 0.119 µg/mL); hemolysis at 1 h, 125 ug/ml [21]: 85.6%; MIC50 (Candida albicans [22]): > 107 µM; MIC (Pichia kudriavzevii): 0.21 µM (≈ 0.0612 µg/mL); selectivity ratio [23]: 32; selectivity ratio [24]: 16; selectivity ratio [25]: 32; selectivity ratio [26]: 65
CCCCCCC(O)(Cn1cncn1)c1ccc(F)cc1F (stereo not drawn) | 9 | 18 | 261 | 6.3 µM (≈ 1.95 µg/mL) | 6.3 µM (≈ 1.95 µg/mL) | 16 | 0% | 12.6 µM (≈ 3.9 µg/mL) | 50.4 µM (≈ 15.6 µg/mL) | 16 | 1.6 µM (≈ 0.495 µg/mL) | 8 | 25.2 µM (≈ 7.8 µg/mL) | 6.3 µM (≈ 1.95 µg/mL) | 65 | 12.6 µM (≈ 3.9 µg/mL) | 18 | 8.2% | 10.4% | 1170 | hemolysis at 1 h, 7.8 ug/ml [17]: 0%; MIC50 (Candida albicans [18]): 6.3 µM (≈ 1.95 µg/mL); selectivity ratio [19]: 16; selectivity ratio [20]: 4; MIC (Candida parapsilosis): < 0.1 µM; hemolysis at 1 h, 125 ug/ml [21]: 60.9%; MIC50 (Candida albicans [22]): 25.2 µM (≈ 7.8 µg/mL); MIC (Pichia kudriavzevii): 0.39 µM (≈ 0.121 µg/mL); selectivity ratio [23]: 9; selectivity ratio [24]: 16; selectivity ratio [25]: 18; selectivity ratio [26]: 73
